Experimental data from the EternaBench riboswitch data.

Tested on: MS2 coat protein
Experiment: apparent Kd, MS2 coat protein; higher = weaker binding; RNA-MaP array; FMN 200 µM where present
In short: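 Binding was read on Illumina sequencing-chip clusters where stalled E. coli RNA polymerase had transcribed each design. A titration of SNAP-549-labelled MS2 coat protein began at 0.7 or 1.5 nM and doubled to 3 µM, once without ligand and once with constant ligand, in 100 mM Tris-HCl pH 7.5, 80 mM KCl, 4 mM MgCl2, BSA, DTT, yeast tRNA and Tween-20. The apparent Kd is the median of filtered per-cluster binding-curve fits, based on green signal normalised to red-channel RNA signal and control-cluster median Fmax.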

[1] = designed as: ON switch for flavin mononucleotide, no ligand
[2] = ligand present: flavin mononucleotide, designed as: ON switch for flavin mononucleotide
[3] = designed as: OFF switch for flavin mononucleotide, no ligand
[4] = ligand present: flavin mononucleotide, designed as: OFF switch for flavin mononucleotide

Sequence | apparent Kd [1] | apparent Kd [2] | apparent Kd [3] | apparent Kd [4]
ACUUUAACUCGACAUGAGGAUCACCCAUGUCCUAGUACUACACAGGAUAUCUCGGACUCCUCGUGAGAGAAGGGUGAGCACUAA | 0.395 µM | 0.587 µM | – | –
AGUAACUCAGAUCUUUUGAACAUGAGGAUCACCCAUGUAUUGAGAAGGAGCUGGAAGAGAGACAGCUAGGAUAUCAGAGUUGCG | – | – | 0.00596 µM | 0.00719 µM
AUCAGCUCGUCAGGAUAUACAUCACUGCUUCGGCAGUGUAUCAUAACAACAUGAGGAUCACCCAUGUAGAAGGGACGAGCUGAU | – | – | 0.0238 µM | 0.0347 µM
GGUUGUCAUCGUCGUCCUUUCGGUACAUGAGGAUCACCCAUGUAGGAUAUGCUGCAUUCGAUGUGGCAGAAGGGCAUGUGUGUU | – | – | 0.0255 µM | 0.0715 µM
GUACUGAAGCUUUGCUUUAGUCGUACAUGAGGAUCACCCAUGUAGGAUAUGGUAGGCUUUGCUUACUAGAAGGAUAGAGUGAUU | – | – | – | 0.0398 µM
AAAAUGUGAGGAUAUGCGAAGGCGUCUGAUAGACGAGGCUAGCAGAAGGCACAUGAGGAUCACCCAUGUCCAAA | – | – | 0.0403 µM | 0.0603 µM
CUUCUGUAAGGAUAUUGCGAUAAGCAUGACAUCGCCGGUCGCAAGAAGGUACAUGAGGAUCACCCAUGUGCGGU | – | – | 0.161 µM | 0.152 µM
UUGCAGUCGUCAGGAUAUAGUAUUACGGCCUUUCAUUUCUUCAUACAUGAGGAUCACCCAUGUCGCUAGAAGGGCUUAUCGCUU | – | – | 0.0148 µM | 0.0132 µM
AUCAGCACGUGAGGAUAUGCGUCACUGCGAAAGCAGUGCGGUAAGAUCACAUGAGGAUCACCCAUGUAGAAGGCACGAGCUGAU | – | – | 0.0208 µM | 0.054 µM
GCCGGUUAAGUCAGGAUAUACCUAUGGAUACAUAGGUAGAAGGGACAUGAGGAUCACCCAUGUUCCUCAUCGGC | – | – | 0.0161 µM | 0.0489 µM
UUUGUCUGUGUGAGGAUAUACUUGUUUGGGUUUUUGUAGAAGGCACAUGAGGAUCACCCAUGUAUUUUGUCGUG | – | – | 0.0436 µM | 0.0616 µM
GGGACUCUAAAUGGGCUGUCGACAUAGGAUAUGAUGUGCGACAUGAGGAUCACCCAUGUAACGAAUUAGAAGGGUGUAGGCAUG | 0.574 µM | 0.173 µM | – | –
AAGGAUAGAGGAUAUACAUAGAUACAGAUUCAUGUGGAACUACAUGAGGAUCACCCAUGUAGAAGGCUAUCCUA | – | – | 0.0401 µM | 0.262 µM
ACAUGAGACUAAGGAUAUGAUGUACCUAUAUGUGACAUGAGGAUCACCCAUGUGGUAAGUAUGACUCAGAAGGUAGAGAUAUGU | 0.222 µM | 0.0774 µM | – | –
GUUAUGCGAGGAUAUACAUGAGGAUCACCCAUGUAAUCUGGUGGCGUGAAAAUAAAGUGUAGAAGGCGCUGACC | – | – | 0.0176 µM | 0.0319 µM
AAUAAACUCACAGGAUAUAGCAGAGGUCGCGCGAACUUACAGGCGACUAUGCUAGAAGGGUGACCACAUGAGGAUCACCCAUGU | 0.944 µM | 0.162 µM | – | –
CGGCGACAUGAGGAUCACCCAUGUCAAGAGUGGUCAGGAUAUGGUAUGAGAUGAGUAUGGCCAGAAGGGACAUAAG | 0.0291 µM | 0.0212 µM | – | –
AGCGGCGCGGGCCACCGCAGAACCAGAAGGACAUGAGGAUCACCCAUGUAACAGAACAGGGCGGUGUAGGAUAUGGCAGGCUCG | – | – | 0.0251 µM | 0.0462 µM
AUGGGACAUGAGGAUCACCCAUGUCCGGUAUAUCGAGGAUAUGGGAUGCUCUUAAUGUAACCAGAAGGCGAUAAAA | 0.0166 µM | 0.0189 µM | – | –
GUCCGUAGACAGAAGGUGACAUGAGGAUCACCCAUGUUAGUUGAGGUAUCAGCGAUCUGCGUGAUUGAGGAUAUGUCUACGGGC | – | – | 0.0079 µM | 0.00822 µM
CAGUACUGAGGAUAUACAUGAGGAUCACCCAUGUGUUCCAGCUAGGAAACUAGCAAAAGUAGAAGGCAGUACUG | – | – | 0.0275 µM | 0.589 µM
UAUUUAUAAUAUUUUAACAUGAGGAUCACCCAUGUCGCUAGACAGGAUAUAUUUUAUUUGUUUAAGUAGAAGGGUCAUAGAUUU | 0.175 µM | 0.145 µM | – | –
UUAGAAUUGCAAGGAUAUCUAAUUUAGAUAGUAAGAGAAGGUGCUUUAUAGUUACAUGAGGAUCACCCAUGUUUUUUUGUUUAU | 0.0351 µM | 0.0273 µM | – | –
AUAUAUAUAGGAUAUACAUGAGGAUCACCCAUGUGCUUCAGCUAGGAGACUAGCAUUGGUAGAAGGAUAUAUAU | – | – | 0.0161 µM | 0.0261 µM

Sequence | apparent Kd [1] | apparent Kd [2] | apparent Kd [3] | apparent Kd [4]
CUCAGACAUGAGGAUCACCCAUGUUAGGAUAUAUAAAAGAGCGGCAGAGCGCUCUUCCAUAGAAGGAGCAGUGU | – | – | 0.0272 µM | 0.0277 µM
UUUGGGAGCACAGGAUAUGGCGCGUCGACCGCGCCAGAAGGGUGAUUCUGUUGGUGGCCACAUGAGGAUCACCCAUGUGCCUCC | 0.0424 µM | 0.0553 µM | – | –
CUGUACAUAGGAUAUAGUUGUUUUUACAUGAGGAUCACCCAUGUUACUCCUCUCUCUCUUCUAGAAGGAUGUUUCU | – | – | 0.0658 µM | 0.0501 µM
AAAAGGUCAGGAUAUGCGAGCGGCAGGGAGGCAGGUCGGUGGCAGAAGGGACAUGAGGAUCACCCAUGUUAAAA | – | – | 0.035 µM | 0.0341 µM
AUCAGCUCGUCAGGAUAUACGUCACUGCGUCAGCAGUGUGGUAAGAUCACAUGAGGAUCACCCAUGUAGAAGGGUCGAGCUGAU | – | – | 0.0177 µM | 0.349 µM
GUUAAACAUGAGGAUCACCCAUGUAAGGAUAUGCUGCGGUCGCGCUGACGUGACUGCAGCAGAAGGUACAAUUG | – | – | 0.1 µM | 0.0774 µM
CUCAUGUGAGGAUAUGUACAGAAAAAAAUGGGUGAAACUGUACAGAAGGCACAUGAGGAUCACCCAUGUGCCUU | – | – | 0.0243 µM | 0.0122 µM
GACGGAUGUAUAGGAUAUCGACUGGAAUACAGUCGAGAAGGAUACAUGAGGAUCACCCAUGUAACCGUCAAUAAUAAUAAUAAU | – | – | 0.014 µM | 0.0297 µM
CCUAGUGUGCAGAAGGAGAGUUAACUGCCCGUCGAUGGACUGCACAGAGCUCUAGGAUAUGCACAUGAGGAUCACCCAUGUGCU | – | – | 0.00653 µM | 0.00776 µM
ACAUGGAAUACAGGAUAUGUAAGUUUUAAGUAGAUUGGUUAUUACUUUACUACAGAAGGGUAAUACAUGAGGAUCACCCAUGUA | 0.0169 µM | 0.0122 µM | – | –
CUUUUGUGAGGAUAUCAGUUGUAAAUAAAUAAAAUUACUACUGAGAAGGCACAUGAGGAUCACCCAUGUUCCUC | – | – | 0.0381 µM | 0.198 µM
CCAGCAACAUGAGGAUCACCCAUGUAGGAUAUCGCUAUUGUAAUCAUGAAACAUGAUUACAAUAGCGAGAAGGACAUAUGCUCC | – | – | 0.00753 µM | 0.0102 µM
AUUGUUAAGGUAGGAUAUAGUAAAAUGAUUUAAUUAGAAGGAUCUCACAUGAGGAUCACCCAUGUAAGAGGAUUACCCAUGUAU | – | – | 0.0145 µM | 0.0132 µM
UCGUAUAAGGGCAUUACACAUGAGGAUCACCCAUGUACGUUAGAGGAUAUGCAUUUCAGUUGAACGUAGAAGGCUAGAGAAGGG | – | – | 0.117 µM | 0.103 µM
GAUAGACAUGAGGAUCACCCAUGUGAGGAUAUGCGUACGUUGUCAGUAGGCGACGUGCGCAGAAGGCGCAAGUU | – | – | 0.0771 µM | 0.0465 µM
GCUGUCGCGUGAGGAUAUGGUCGGCUGUGCUGACCAGAAGGCAUGUCGAUAGACAUGAGGAUCACCCAUGUGGUUAGGGCGGCU | 0.79 µM | 0.313 µM | – | –
CUUCCAGUUGCAGGAUAUCGAGAGGAGAGAUUACGAGAAGGGCAACAUGAGGAUCACCCAUGUAUGUGCUUGGGACAACCUAUC | – | – | 0.0168 µM | 0.107 µM
AAUAUGUGAGGAUAUAUCCACCGCGUAGGCUCGCGGUGACAAUAGAAGGUACAUGAGGAUCACCCAUGUAGGGA | – | – | 0.0677 µM | 0.0369 µM
GAACUGAAGCAUAGCUUUAGUCGUACAUGAGGAUCACCCAUGUAGGAUAUGGUAGGCAUCGCUUACUAGAAGGAUAGAGUGAUC | – | – | 0.172 µM | 0.0871 µM
AAUGAAACUUAGAAGGCCUACAUGAGGAUCACCCAUGUGGCUUUAAGUGUAGGAGGAUAUGAGGAUGCGGGUAGGAACCCACGC | – | – | 0.00637 µM | 0.0148 µM
AGACUGCGUAGAAUUAGCAGCUGACAGGAUAUGACAUGAGGAUCACCCAUGUGAAAUAAGAAGGGUCAGAAGGGUCACGACACA | – | – | 0.0117 µM | 0.00998 µM
GUGAUAUUGUAAGGAUAUACUCUGUGAUGAAGAGUAGAAGGUACUUACAUGAGGAUCACCCAUGUUUAACGAGAUACUAAUCGU | 0.198 µM | 0.0769 µM | – | –
ACGGACCUAGGAUAUACAUGAGGAUCACCCAUGUGCCCGCAUGGUCCGGGUCCUGAGAGUAGAAGGAGGAGCGA | – | – | 0.0509 µM | 0.0432 µM
AUUUAAUUUAAUAAGAUCACAUGAGGAUCACCCAUGUAUAUAUAGGAUAUCAGCUCGAAUAGAGCUGAGAAGGAUAUAUACAUG | – | – | 0.0474 µM | 0.041 µM
